Screens: PubChem, several laboratories
A selection: hits, their analogues and other compounds. The true share with any hit is near 1.9%.
Yeast superoxide – caloric restriction mimetics inhibiting age-related superoxide in yeast; S. cerevisiae aged cells, superoxide DHE fluorescence; stronger effect = lower value; 330,000 tested, 0.18% active; superoxide response (% of plate mean), % at 10 µM;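 active = superoxide response under a set limit, about three screen SD below normal, cut at about 65% in these data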;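 note: yeast aged for seven days with compound at 30 °C before DHE staining; 100% = average MFI of all compound-treated wells on the plate with controls excluded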
V-ATPase pHluor – yeast V-ATPase proton transport regulation by pHLuorin; S. cerevisiae, pHLuorin cytosolic pH fluorescence; response, % at 10 µM; 350,000 tested, 0.37% active; AID 504577; in the data active = response mostly above about 7.3%, no sharp cut-off; inactive = mostly below about 5.4%; note: actives read high
proKLK7 act – proKLK7 (human) activation, primary screen. P49862. purified proKLK7, EDANS-DABCYL substrate fluorescence; 100% is mature enzyme control, 0% vehicle. activation, % at 7 µM. 370,000 tested, 0.9% active. AID 652039;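 active = activation above the mean of all tested compounds plus 3 SD, computed per campaign excluding outliers beyond control limits, cut at about 13% in these data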
Target sequence (P49862 whole entry, looked up): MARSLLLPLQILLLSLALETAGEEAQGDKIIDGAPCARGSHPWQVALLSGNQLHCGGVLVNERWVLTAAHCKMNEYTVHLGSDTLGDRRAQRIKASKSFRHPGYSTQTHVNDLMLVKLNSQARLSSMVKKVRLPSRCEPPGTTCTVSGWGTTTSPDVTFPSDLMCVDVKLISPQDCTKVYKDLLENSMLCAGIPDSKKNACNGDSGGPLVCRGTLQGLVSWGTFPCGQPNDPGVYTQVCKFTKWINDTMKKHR
Rce1 inh – yeast Ras-converting enzyme inhibition; Q03530; yeast membranes, quenched prenylated peptide cleavage fluorescence; calls only; 290,000 tested, 0.27% active;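 active = fall in fluorescence gain of 50% or more versus controls, with final raw signal at or below 3038400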;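 note: plate controls were neutral control wells for no effect and wells lacking membranes for full effect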
Target sequence (Q03530 whole entry, looked up): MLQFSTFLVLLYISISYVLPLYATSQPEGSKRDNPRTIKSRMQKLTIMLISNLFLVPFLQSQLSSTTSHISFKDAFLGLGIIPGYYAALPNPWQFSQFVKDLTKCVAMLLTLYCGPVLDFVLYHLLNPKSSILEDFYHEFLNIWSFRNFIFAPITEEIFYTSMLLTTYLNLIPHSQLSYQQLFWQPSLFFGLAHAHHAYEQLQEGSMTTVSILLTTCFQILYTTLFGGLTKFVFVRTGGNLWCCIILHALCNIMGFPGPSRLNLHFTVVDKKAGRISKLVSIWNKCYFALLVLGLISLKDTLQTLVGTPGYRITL
T cell HTS – T cell immune modulators affecting CD8 T cell-vesicle binding; 2C CD8+ T cell-vesicle binding, flow cytometry; stronger effect = lower value; response (vesicle binding), % at 7 µM; 330,000 tested, 0.068% active; AID 2052;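 active = response, share of CD8 T cells binding vesicles, and their 90th percentile fluorescence all below set limits, cut at about 80% in these data, passing the limit was not always enough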;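 note: values below 100% mean blocked vesicle binding to the CD8+ T cells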
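System: murine 2C transgenic CD8+ T lymphocytes; also added: QL9-loaded Drosophila micro-vesicles; times: binding 1.5 h at 37 °C; measured by: flow cytometry, PE anti-B7-1 (FL2) versus Alexa647 anti-CD8 (FL8), PFA-fixed; control set: Peptide-free naked vesicles (low) and QL9 vesicles with 0.7% DMSO vehicle (high)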
beta cell repl – induces beta-cell replication in MIN6 cells; proliferation, % at 10 µM; AID 2380; MIN6 cells proliferation, ATPlite luminescence, 48 h; cells starved in 0.2% serum; 100% = growth in 10% serum; 330,000 tested, 0.29% active;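 active = compounds whose signal lies at least 3.5 SD above the mean of all wells on their plate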;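 note: 0% = DMSO-treated cells in low-serum medium and 100% = 10% serum control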
proKLK7 act conf – proKLK7 activation, confirmation. purified proKLK7, EDANS-DABCYL substrate fluorescence; scaled: vehicle 0, mature enzyme 100. 3,200 tested, 68% active. shares compounds with proKLK7 act. activation, % at 7 µM;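 active = activation, as change over the incubation, above the mean of all tested compounds plus 3 SD, cut at about 13% in these data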
EDANS interfere – counter-screen for kallikrein-7 activators: EDANS-DABCYL optical interference | activation, % at 7 µM | 3,200 tested, 80% active | shares compounds with proKLK7 act | AID 686952 | EDANS-DABCYL substrate fluorescence interference, no enzyme, 4 h; solvent 0%, active enzyme control 100%;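 active = activation above the all-compound mean plus 3 SD, ignoring values outside control-based bounds, cut at about 4.8% in these data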;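 note: value is the 4 h activation minus the activation read at time zero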
K7 EDANS ctr – EDANS fluorescence interference in dose response, no enzyme; 250 tested, 20% active; AID 720493; shares compounds with proKLK7 act; EDANS-DABCYL peptide fluorescence interference; EC50, µM;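 active = compounds that raise the fluorescence signal in this interference counterscreen, with EC50 at or below 10 µM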;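 note: intact quenched peptide substrate alone read at 355 nm excitation and 520 nm emission; signal is fluorescence gain from T0 to T4 after four hours at room temperature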
The depositor's hits bear a star; i = inactive; ? = inconclusive; / = no result given.

SMILES | Yeast superoxide | V-ATPase pHluor | proKLK7 act | Rce1 inh | T cell HTS | beta cell repl | proKLK7 act conf | EDANS interfere | others
COCCn1c(-c2ccco2)nc2nc3ccccc3nc21 | 115.6 | -11.0 | 42.6* | ? | 218.7 | -5.3 | 62.3* | 82.0*
C[C@H](CO)N1C[C@H](C)[C@@H](CN(C)S(=O)(=O)c2cccc(C#N)c2)OCc2cnnn2CCCC1=O | / | -1.3 | 0.9 | / | / | / | / | /
CCOC(=O)N1CCN(C(=O)Nc2ccc3nc(-c4ccccn4)c(-c4ccccn4)nc3c2)CC1 | 98.1 | -0.5 | 32.4* | i | 252.1 | 1.8 | 31.8* | 32.6*
CC1(C)CC(=O)C(C=Nc2cccnc2/N=C/C2=C(O)CC(C)(C)CC2=O)=C(O)C1 | 108.2 | 2.3 | 25.1* | i | 325.3 | -1.6 | -7.2 | -3.6
COC(=O)c1cnc2ccccc2n1 | 94.6 | -1.8 | -0.7 | i | 455.3 | -0.1 | / | /
CCN(CC)CCN1C(=O)C(=O)/C(=C(/O)c2ccncc2)C1c1ccccc1F (stereo unspecified) | 100.4 | -1.6 | -0.8 | i | 342.5 | 0.7 | / | /
Cc1ccc(CNC(=O)c2cc3c(=O)n4ccccc4nc3n(CC3CCCO3)c2=N)cc1 (stereo unspecified) | 101.6 | -2.5 | / | ? | 375.3 | 1.2 | / | /
COc1ccc(OC)c(/C=C/C(=O)N(C)CC(=O)Nc2ccc(N3CCOCC3)cc2)c1 | 84.2 | -3.2 | 20.8* | / | 291.7 | 1.3 | 19.2* | 14.8* | K7 EDANS ctr=>69.5
Cc1c(Cl)c(=O)oc2cc(OC(C)C)ccc12 | 102.2 | -1.2 | 14.7* | i | 171.5 | -0.6 | 0.9 | 2.9
O=C(CNS(=O)(=O)c1cc2ccccc2s1)N1CCN(c2ccccn2)CC1 | / | / | -0.2 | / | / | / | / | /
O=C1c2ccccc2NC(c2cccc([N+](=O)[O-])c2)N1CCc1ccccc1 (stereo unspecified) | 88.9 | -3.0 | 0.4 | i | 173.7 | 0.0 | / | /
COCCCNC(=O)C[C@H]1C[C@H](C(=O)N2CCOCC2)[C@@]2(CCC3CCCC3)c3[nH]c4cc(-c5ccco5)ccc4c3CCN2C1=O | 105.8 | -3.5 | 23.2* | / | / | / | 12.6* | 17.6*
C=CCNC(=S)N1C[C@H]2CON(C)[C@H]2C[C@H]1c1ccccc1Br | / | / | 0.5 | / | / | / | / | /
Cc1cccc(NC(=O)c2cnn(-c3ccc(F)cc3)c2C2CCNCC2)c1C | 95.8 | 2.0 | -0.5 | i | 147.9 | -0.6 | / | /
O=C(c1ccccc1Cl)N1CCSCCS1(=O)=O | / | / | 0.2 | / | / | / | / | /
COc1ccccc1-c1coc2c(CN3CCCC(C)C3)c(O)ccc2c1=O (stereo unspecified) | 109.5 | -2.1 | 40.0* | i | 184.2 | -3.0 | 65.1* | 61.8*
COc1cc(C=Nc2ccccc2C(=O)Nc2ccccc2)cc(OC)c1OC | 103.9 | -0.8 | 18.7* | i | 244.1 | -2.5 | 17.9* | 22.4*
CC1=CC(c2ccc(Cl)cc2)n2nc(N3C(=O)CCC3=O)nc2N1 (stereo unspecified) | 101.5 | 1.0 | / | i | 242.7 | -2.7 | / | /
C=CCNC(=S)NNC(=O)c1cccn(Cc2cccc(Cl)c2)c1=O | 94.8 | -0.6 | 26.6* | i | 340.8 | 0.4 | 42.5* | 43.9*
O=C(CSc1nc(C(F)(F)F)cc(=O)[nH]1)NCc1ccc2c(c1)OCO2 | 99.9 | -3.2 | 0.3 | i | 316.7 | 3.0 | / | /
O=C(CCCN1C(=O)/C(=C/c2ccccc2Cl)SC1=S)NNC(=O)c1ccncc1 | 100.8 | -9.0 | 0.5 | i | 153.6 | 3.6 | / | /
COc1ccc2nc(N(CCN(C)C)C(=O)c3ccc4ccccc4c3)sc2c1 | 110.3 | 2.0 | -0.1 | i | 387.4 | -2.1 | / | /
CCOC(=O)[C@@]12CN(C(=O)OC(C)(C)C)CC=C1N(Cc1ccc(OC)cc1)C(=O)[C@H]2CC(=O)NCC1CCCCC1 | / | / | 0.2 | / | / | / | / | /
CC[C@@H]1C(c2ccc(F)cc2)=NN(c2ccccc2)[C@H]1C(=O)N1CCOC1=O | 91.3 | 0.8 | 81.0* | / | / | / | 64.4* | 53.7* | K7 EDANS ctr=7.35*
CCN(CC)CCCNc1oc(/C=C/c2ccccc2)nc1C#N | 97.0 | 0.2 | 104.3* | ? | 600.2 | -2.3 | 28.1* | 17.9* | K7 EDANS ctr=>69.5
SMILES | Yeast superoxide | V-ATPase pHluor | proKLK7 act | Rce1 inh | T cell HTS | beta cell repl | proKLK7 act conf | EDANS interfere | others
Cc1ccc(NC(=O)COC(=O)C2CCC2)cc1S(=O)(=O)N1CCOCC1 | 87.5 | 3.2 | 0.4 | / | 391.2 | -4.5 | / | /
CCOc1ccccc1Oc1c(C)oc2c(CN3CCN(CCO)CC3)c(O)ccc2c1=O | 89.2 | -6.4 | 129.2* | i | 505.1 | -3.9 | 68.2* | 66.0*
COc1ccc(CCn2c(N)c(C(=O)NCc3ccco3)c3nc4ccccc4nc32)cc1 | 114.1 | -1.9 | -32.5 | i | 175.0 | -6.1 | / | /
CCCCNc1cccc2c1S(=O)(=O)N[C@@H](Cc1ccccc1)CO2 | / | / | -0.3 | / | / | / | / | /
Fc1ccc2nc(-c3ccc(CN4CCC5(CC4)CNc4ccccc45)cc3)c(-c3ccccc3)nc2c1 | / | / | 1.2 | / | / | / | / | /
Cc1nc2ccc(C(=O)N3CCC(O)(Cc4ccccc4)CC3)cn2c1N(C)C(=O)CCc1ccccc1 | / | / | -0.3 | / | / | / | / | /
Cc1ccc2nc3ccc(N4CCCCCCC4)nn3c(=O)c2c1 | 91.5 | 4.0 | 2.2 | i | 190.4 | -3.9 | / | /
N#C/C(=C\c1ccncc1)c1nc2c(s1)CCCC2 | 108.0 | 4.1 | 38.2* | i | 112.6 | -1.5 | 22.1* | 21.6*
CC1(C)Cc2c(ccc3ccccc23)C2=C(C(=O)N3CCCC3)C(=O)C(=O)N21 | / | -1.0 | 13.2* | i | / | / | 1.7 | 0.7
